# Experimental data reported in ChEMBL document CHEMBL1153775, “Synthesis, structure elucidation and antitumour activity of N-substituted amides of 3-(3-ethylthio-1,2,4-triazol-5-yl)propenoic acid” (Eur J Med Chem, 2009).
# Key:
# [1] = Cytotoxicity against human HSF cells assessed as growth inhibition at 0.16 mM after 24 hrs by spectrophotometer using BrdU labeling; type: cell-based; settings: read-out: GI
# [2] = Cytotoxicity against human HSF cells assessed as growth inhibition at 0.16 mM after 48 hrs by spectrophotometer using BrdU labeling; type: cell-based; settings: read-out: GI
# [3] = Cytotoxicity against human HSF cells assessed as growth inhibition at 0.16 mM after 72 hrs by spectrophotometer using BrdU labeling; type: cell-based; settings: read-out: GI
# [4] = tested on: A549; assay: Cytotoxicity against human A549 cells assessed as growth inhibition at 0.16 mM after 24 hrs by spectrophotometer using BrdU labeling; type: functional; settings: A549, 24 h, read-out: GI
# [5] = tested on: A549; assay: Cytotoxicity against human A549 cells assessed as growth inhibition at 0.16 mM after 48 hrs by spectrophotometer using BrdU labeling; type: functional; settings: A549, 48 h, read-out: GI
# [6] = tested on: A549; assay: Cytotoxicity against human A549 cells assessed as growth inhibition at 0.16 mM after 72 hrs by spectrophotometer using BrdU labeling; type: functional; settings: A549, 72 h, read-out: GI
# [7] = tested on: A549; assay: Cytotoxicity against human A549 cells assessed as growth inhibition at 0.32 mM after 24 hrs by spectrophotometer using BrdU labeling; type: functional; settings: A549, 24 h, read-out: GI
# [8] = tested on: A549; assay: Cytotoxicity against human A549 cells assessed as growth inhibition at 0.32 mM after 48 hrs by spectrophotometer using BrdU labeling; type: functional; settings: A549, 48 h, read-out: GI
# [9] = tested on: A549; assay: Cytotoxicity against human A549 cells assessed as growth inhibition at 0.32 mM after 72 hrs by spectrophotometer using BrdU labeling; type: functional; settings: A549, 72 h, read-out: GI
# [10] = tested on: A549; assay: Cytotoxicity against human A549 cells assessed as growth inhibition at 0.03 mM after 24 hrs by spectrophotometer using BrdU labeling; type: functional; settings: A549, 24 h, read-out: GI
# [11] = tested on: A549; assay: Cytotoxicity against human A549 cells assessed as growth inhibition at 0.03 mM after 48 hrs by spectrophotometer using BrdU labeling; type: functional; settings: A549, 48 h, read-out: GI
# [12] = tested on: A549; assay: Cytotoxicity against human A549 cells assessed as growth inhibition at 0.03 mM after 72 hrs by spectrophotometer using BrdU labeling; type: functional; settings: A549, 72 h, read-out: GI
# [13] = tested on: T47D; assay: Cytotoxicity against human T47D cells assessed as growth inhibition at 0.03 mM after 24 hrs by spectrophotometer using BrdU labeling; type: functional; settings: read-out: GI
# [14] = tested on: T47D; assay: Cytotoxicity against human T47D cells assessed as growth inhibition at 0.03 mM after 48 hrs by spectrophotometer using BrdU labeling; type: functional; settings: read-out: GI
# [15] = tested on: T47D; assay: Cytotoxicity against human T47D cells assessed as growth inhibition at 0.03 mM after 72 hrs by spectrophotometer using BrdU labeling; type: functional; settings: read-out: GI
# [16] = tested on: T47D; assay: Cytotoxicity against human T47D cells assessed as growth inhibition at 0.32 mM after 24 hrs by spectrophotometer using BrdU labeling; type: functional; settings: read-out: GI
# In short: (§1)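 Human breast carcinoma T47D cells were plated at 10⁴ cells per mL on microtiter plates. Each compound was added at three doses, given as mM equivalents of three mass concentrations. Plates were incubated for 24, 48 or 72 h. The read-out was percent growth inhibition (GI).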
# [17] = tested on: T47D; assay: Cytotoxicity against human T47D cells assessed as growth inhibition at 0.32 mM after 48 hrs by spectrophotometer using BrdU labeling; type: functional; settings: read-out: GI; in short: as §1
# [18] = tested on: T47D; assay: Cytotoxicity against human T47D cells assessed as growth inhibition at 0.32 mM after 72 hrs by spectrophotometer using BrdU labeling; type: functional; settings: read-out: GI; in short: as §1
# [19] = tested on: T47D; assay: Cytotoxicity against human T47D cells assessed as growth inhibition at 0.16 mM after 24 hrs by spectrophotometer using BrdU labeling; type: functional; settings: read-out: GI
# [20] = tested on: T47D; assay: Cytotoxicity against human T47D cells assessed as growth inhibition at 0.16 mM after 48 hrs by spectrophotometer using BrdU labeling; type: functional; settings: read-out: GI
# [21] = tested on: T47D; assay: Cytotoxicity against human T47D cells assessed as growth inhibition at 0.16 mM after 72 hrs by spectrophotometer using BrdU labeling; type: functional; settings: read-out: GI; in short: as §1
# [22] = Cytotoxicity against human HSF cells assessed as growth inhibition at 0.03 mM after 24 hrs by spectrophotometer using BrdU labeling; type: cell-based; settings: read-out: GI
# [23] = Cytotoxicity against human HSF cells assessed as growth inhibition at 0.03 mM after 48 hrs by spectrophotometer using BrdU labeling; type: cell-based; settings: read-out: GI
# [24] = Cytotoxicity against human HSF cells assessed as growth inhibition at 0.03 mM after 72 hrs by spectrophotometer using BrdU labeling; type: cell-based; settings: read-out: GI
# [25] = Cytotoxicity against human HSF cells assessed as growth inhibition at 0.32 mM after 24 hrs by spectrophotometer using BrdU labeling; type: cell-based; settings: read-out: GI
# [26] = Cytotoxicity against human HSF cells assessed as growth inhibition at 0.32 mM after 48 hrs by spectrophotometer using BrdU labeling; type: cell-based; settings: read-out: GI
# [27] = Cytotoxicity against human HSF cells assessed as growth inhibition at 0.32 mM after 72 hrs by spectrophotometer using BrdU labeling; type: cell-based; settings: read-out: GI
# [28] = Cytotoxicity against human HSF cells assessed as growth inhibition at 0.14 mM after 72 hrs by spectrophotometer using BrdU labeling; type: cell-based; settings: read-out: GI
# [29] = tested on: A549; assay: Cytotoxicity against human A549 cells assessed as growth inhibition at 0.28 mM after 24 hrs by spectrophotometer using BrdU labeling; type: functional; settings: A549, 24 h, read-out: GI
# [30] = tested on: T47D; assay: Cytotoxicity against human T47D cells assessed as growth inhibition at 0.14 mM after 24 hrs by spectrophotometer using BrdU labeling; type: functional; settings: read-out: GI
# [31] = tested on: T47D; assay: Cytotoxicity against human T47D cells assessed as growth inhibition at 0.28 mM after 24 hrs by spectrophotometer using BrdU labeling; type: functional; settings: read-out: GI; in short: as §1
# [32] = tested on: T47D; assay: Cytotoxicity against human T47D cells assessed as growth inhibition at 0.28 mM after 48 hrs by spectrophotometer using BrdU labeling; type: functional; settings: read-out: GI; in short: as §1
# [33] = tested on: T47D; assay: Cytotoxicity against human T47D cells assessed as growth inhibition at 0.28 mM after 72 hrs by spectrophotometer using BrdU labeling; type: functional; settings: read-out: GI; in short: as §1
# [34] = tested on: A549; assay: Cytotoxicity against human A549 cells assessed as growth inhibition at 0.14 mM after 72 hrs by spectrophotometer using BrdU labeling; type: functional; settings: A549, 72 h, read-out: GI
# [35] = tested on: A549; assay: Cytotoxicity against human A549 cells assessed as growth inhibition at 0.28 mM after 48 hrs by spectrophotometer using BrdU labeling; type: functional; settings: A549, 48 h, read-out: GI
# [36] = tested on: A549; assay: Cytotoxicity against human A549 cells assessed as growth inhibition at 0.28 mM after 72 hrs by spectrophotometer using BrdU labeling; type: functional; settings: A549, 72 h, read-out: GI
# [37] = tested on: A549; assay: Cytotoxicity against human A549 cells assessed as growth inhibition at 0.14 mM after 24 hrs by spectrophotometer using BrdU labeling; type: functional; settings: A549, 24 h, read-out: GI
# [38] = tested on: A549; assay: Cytotoxicity against human A549 cells assessed as growth inhibition at 0.14 mM after 48 hrs by spectrophotometer using BrdU labeling; type: functional; settings: A549, 48 h, read-out: GI
# [39] = tested on: T47D; assay: Cytotoxicity against human T47D cells assessed as growth inhibition at 0.14 mM after 48 hrs by spectrophotometer using BrdU labeling; type: functional; settings: read-out: GI
# [40] = tested on: T47D; assay: Cytotoxicity against human T47D cells assessed as growth inhibition at 0.14 mM after 72 hrs by spectrophotometer using BrdU labeling; type: functional; settings: read-out: GI
# [41] = Cytotoxicity against human HSF cells assessed as growth inhibition at 0.28 mM after 24 hrs by spectrophotometer using BrdU labeling; type: cell-based; settings: read-out: GI
# [42] = Cytotoxicity against human HSF cells assessed as growth inhibition at 0.28 mM after 48 hrs by spectrophotometer using BrdU labeling; type: cell-based; settings: read-out: GI
# [43] = Cytotoxicity against human HSF cells assessed as growth inhibition at 0.28 mM after 72 hrs by spectrophotometer using BrdU labeling; type: cell-based; settings: read-out: GI
# [44] = Cytotoxicity against human HSF cells assessed as growth inhibition at 0.14 mM after 24 hrs by spectrophotometer using BrdU labeling; type: cell-based; settings: read-out: GI
# [45] = Cytotoxicity against human HSF cells assessed as growth inhibition at 0.14 mM after 48 hrs by spectrophotometer using BrdU labeling; type: cell-based; settings: read-out: GI
compound,measurement,setting,value
CCSc1n[nH]c(/C=C\C(=O)Nc2ccccc2Cl)n1,"inhibition at 24 h, 160 µM",[1],0%
same,"inhibition at 48 h, 160 µM",[2],0%
same,"inhibition at 72 h, 160 µM",[3],0%
same,inhibition of growth at 160 µM,[4],50%
same,inhibition of growth at 160 µM,[5],50%
same,inhibition of growth at 160 µM,[6],50%
same,inhibition of growth at 320 µM,[7],50%
same,inhibition of growth at 320 µM,[8],50%
same,inhibition of growth at 320 µM,[9],75%
same,inhibition of growth at 30 µM,[10],25%
same,inhibition of growth at 30 µM,[11],25%
same,inhibition of growth at 30 µM,[12],25%
same,inhibition of growth at 30 µM,[13],0%
same,inhibition of growth at 30 µM,[14],0%
same,inhibition of growth at 30 µM,[15],5%
same,inhibition of growth at 320 µM,[16],0%
same,inhibition of growth at 320 µM,[17],10%
same,inhibition of growth at 320 µM,[18],90%
same,inhibition of growth at 160 µM,[19],0%
same,inhibition of growth at 160 µM,[20],10%
same,inhibition of growth at 160 µM,[21],50%
same,"inhibition at 24 h, 30 µM",[22],0%
same,"inhibition at 48 h, 30 µM",[23],0%
same,"inhibition at 72 h, 30 µM",[24],5%
same,"inhibition at 24 h, 320 µM",[25],25%
same,"inhibition at 48 h, 320 µM",[26],50%
same,"inhibition at 72 h, 320 µM",[27],75%
CCSc1n[nH]c(/C=C\C(=O)Nc2ccc(Br)cc2)n1,"inhibition at 72 h, 140 µM",[28],75%
same,inhibition of growth at 280 µM,[29],50%
same,inhibition of growth at 140 µM,[30],5%
same,inhibition of growth at 280 µM,[31],5%
same,inhibition of growth at 280 µM,[32],20%
same,inhibition of growth at 280 µM,[33],25%
same,inhibition of growth at 140 µM,[34],50%
same,inhibition of growth at 30 µM,[10],25%
same,inhibition of growth at 30 µM,[11],25%
same,inhibition of growth at 30 µM,[12],0%
same,inhibition of growth at 280 µM,[35],50%
same,inhibition of growth at 280 µM,[36],75%
same,inhibition of growth at 140 µM,[37],50%
same,inhibition of growth at 140 µM,[38],50%
same,inhibition of growth at 140 µM,[39],10%
same,inhibition of growth at 140 µM,[40],25%
same,inhibition of growth at 30 µM,[13],0%
same,inhibition of growth at 30 µM,[14],0%
same,inhibition of growth at 30 µM,[15],0%
same,"inhibition at 24 h, 280 µM",[41],75%
same,"inhibition at 48 h, 280 µM",[42],75%
same,"inhibition at 72 h, 280 µM",[43],50%
same,"inhibition at 24 h, 140 µM",[44],75%
same,"inhibition at 48 h, 140 µM",[45],75%
same,"inhibition at 24 h, 30 µM",[22],0%
same,"inhibition at 48 h, 30 µM",[23],0%
same,"inhibition at 72 h, 30 µM",[24],0%
